Screening results deposited in PubChem by several laboratories.
Compounds with a hit are over-represented: about 2.2% of the library has one in this group of screens.
PolyA inhibitor: yeast polyadenylation inhibition; activity score, % at 12 µM; S. cerevisiae SKY197-pL101 polyadenylation reporter, beta-gal luminescence; efflux-impaired pdr1/pdr3 knockout yeast; score 100 = 6 SD above DMSO; 0.02% of 300,000 active; AID 1875;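 active = lowest replicate activity score at least 50, where 100 means six control SD above control mean; inconclusive = lowest score under 50 but half or more replicates reach 50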;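 note: yeast exposed to compound for 9 h at 30 °C; higher score means more reporter readthrough which indicates perturbed polyadenylation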
AI-2 QS modul: modulates the Vibrio harveyi AI-2 quorum sensing system | 0.4% of 300,000 active | activity change, % at 7.5 µM | Vibrio harveyi JMH597 AI-2 luminescence/OD600 ratio, 9 h; active compounds read low; strain lacks LuxN and CqsS sensors; 0 = neutral-control median; in the data active = activity change below about -75%, passing the limit was not always enough; inconclusive = no clear call, values can overlap the other calls;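 note: luminescence divided by OD600 gain over 9 h not by final OD600 alone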
HDAC3 inhib: human HDAC3 inhibition | O15379 | recombinant HDAC3, fluorogenic peptide/trypsin coupled, fluorescence | inhibition, % at 8.3 µM | 0.15% of 320,000 active; in the data active = inhibition above about 26%, passing the limit was not always enough; inconclusive = no clear call, values can overlap the other calls
Target sequence (O15379 whole entry, looked up): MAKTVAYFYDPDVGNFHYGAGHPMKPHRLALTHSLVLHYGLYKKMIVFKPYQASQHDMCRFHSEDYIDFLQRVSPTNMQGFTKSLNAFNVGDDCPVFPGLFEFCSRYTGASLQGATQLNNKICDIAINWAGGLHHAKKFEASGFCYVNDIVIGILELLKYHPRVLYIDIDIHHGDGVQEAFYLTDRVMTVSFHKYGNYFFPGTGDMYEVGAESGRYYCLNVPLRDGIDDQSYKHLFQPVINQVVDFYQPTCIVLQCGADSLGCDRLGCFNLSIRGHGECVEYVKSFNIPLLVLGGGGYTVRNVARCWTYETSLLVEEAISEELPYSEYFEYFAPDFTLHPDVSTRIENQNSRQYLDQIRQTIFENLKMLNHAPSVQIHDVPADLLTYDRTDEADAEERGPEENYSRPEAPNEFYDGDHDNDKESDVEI
Efflux pump inh: blocks antifungal efflux pumps in multiplex yeast assay; AID 485275; 0.44% of 330,000 active; inhibition, % at 10 µM; S. cerevisiae Candida pump triplex, Nile Red efflux;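 active = plate passing quality check with inhibition over a set limit, or well fluorescence over plate mean plus 4 SD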;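 note: Nile Red retained in pooled yeast measured as flow cytometry median fluorescence; 0% = buffer negative control and 100% = Enniatin B positive control; higher means more Nile Red kept so more efflux inhibition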
T cruzi repl: blocks replication of Trypanosoma cruzi. 1.4% of 300,000 active. AID 1885. T. cruzi beta-gal in NIH3T3, luminescence, 90 h. inhibition, % (concentration not given with the values);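 active = mean inhibition across valid replicates above about 55%, limit read from the data; inconclusive = mean below that limit but half or more replicates reach it; inactive = mean below it, under half of replicates reach it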;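 note: signal also drops with host cell toxicity which is not excluded here; 0% = plate median of DMSO wells and 100% = zero luminescence signal; higher percent means less beta-gal luminescence so fewer parasites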
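assay system = mouse NIH/3T3 fibroblasts infected with β-gal-expressing T. cruzi Tulahuen C4 | input = 5,000 NIH/3T3 host cells per well | buffer or medium = DMEM plus 2% FBS | timing = 3 h host attachment, then at least 90 h co-culture | measured by = GalScreen luminescence, 60 min | evaluation = luminescence reflecting intracellular parasite burden, expressed as percent inhibition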
Active calls of the source: *; ? = inconclusive; . = no result given; ! = repeats disagree.

SMILES	PolyA inhibitor	AI-2 QS modul	HDAC3 inhib	Efflux pump inh	T cruzi repl
CCc1cc(/C(Cc2ccccn2)=N\Nc2ccccc2)c(O)cc1O	-13.6	11.2	3.5	0.1	-18.6
CC1CCCCN1S(=O)(=O)Cc1ccccc1Cl (stereo not drawn)	-2.5	27.1	-4.8	0.0	-1.3
Cc1ccc(-c2nnn(CC(=O)NC3CCN(Cc4ccccc4)CC3)n2)cc1	3.9	-0.6	1.0	-0.1	66.2*
CC(C)C[C@H](N)c1nnc(S(=O)(=O)Cc2ccc(F)cc2)o1	-2.3	-87.7*	-3.9	0.1	-6.1
CCC(C)(C)n1nnnc1C(c1cc2ccc(OC)cc2[nH]c1=O)N1CCc2ccccc2C1 (stereo not drawn)	6.1	11.2	7.8	0.6	55.5*
CCCNC(=O)c1ccc(N2CCC3(CC2)CC(c2cccc(Br)c2)=NO3)c(NC(=O)c2ccccc2)c1	8.0	17.5	3.8	.	57.3*
Cc1cccc(CNC(=O)C2CCC(=O)N(CCc3cccc(F)c3)C2)n1 (stereo not drawn)	4.8	6.9	.	.	0.9
Cc1ccc(S(=O)(=O)N(C)C)cc1NC(=O)C(C)OC(=O)C1CCC1 (stereo not drawn)	.	.	2.3	0.3	.
NC(=S)N/N=C/c1ccc(-c2cc(Cl)cc(Cl)c2)o1	7.8	25.3	8.0	-0.1	59.2*
CC1CCN(C(=O)c2cc(-c3ccc(Cl)c(Cl)c3)on2)CC1	11.4	-79.8*	1.8	0.0	.
CCCCCCCn1c2c(c(=N)c3ccccc31)CCC2	-10.3	44.1	-1.1	0.0	67.0*
COc1cc2c(cc1OC)C1(Nc3c-2c(-c2ccccc2)nn3-c2ccccc2)C(=O)Nc2ccccc21 (stereo not drawn)	14.8	43.4	-0.5	1.2*	1.0
CCN(CC)S(=O)(=O)c1ccc(N2CCCCC2)c(NC(=O)c2ccncc2)c1	-8.3	12.4	0.3	0.0	30.6
C[C@H]1CN([C@@H](C)CO)C(=O)c2cccc(NC(=O)Nc3ccc(C(F)(F)F)cc3)c2O[C@@H]1CN(C)S(=O)(=O)c1ccc(Cl)cc1	.	.	34.0*	0.6	.
COc1ccc(Oc2nc(-c3ccccn3)nc3ccccc23)cc1	-10.7	28.7	2.5	0.0	10.6
COc1cc(C)c(S(=O)(=O)N2CCOCC2)cc1C(C)C	-18.2	15.9	5.7	0.0	3.1
COc1cccc(C(=O)Nc2nnc(-c3ccc(Cl)cc3)o2)c1	22.6	-87.2*	0.5	0.3	-6.2
CCCCCCCCCC(=O)N[C@@H]1c2cc(OC)c(OC)cc2C[C@H]1OCc1ccccc1	.	.	.	-0.1	.
C#CCOCCOCCOCCNc1nc(N2CCN(C(=O)CCCCCCCCCCNC(=O)[C@H](CCCCN)n3cc(C[C@@H](C)CC)nn3)CC2)nc(N2CCN(C(=O)CCCCCCCCCCNC(=O)[C@H](CCCCN)n3cc(C[C@@H](C)CC)nn3)CC2)n1	0.9	-3.5	53.3*	0.2	54.6*
CCCCc1ccc(NC(=S)NCc2cccs2)cc1	9.9	-17.5	0.7	-0.1	69.5*
COc1cc(C2SCC(=O)N2CCCN(C)C)cc(OC)c1OC (stereo not drawn)	-5.2	23.4	-9.6	0.0	60.9*
O=C(NC1CCCCC1)C(c1ccncc1)N(Cc1ccc(F)cc1)C(=O)c1ccccn1 (stereo not drawn)	-10.4	2.3	7.9	-0.1	27.7
O=C(NNC(=S)NC(=O)c1cccnc1)c1ccc(Cl)cc1	-7.6	-92.7*	10.6	0.1	-10.7
Cc1ccc(-c2cnc3n2CCCCC3)cc1	-11.4	11.5	-0.5	0.0	-6.7
CN(CCOc1ccccc1)CC(O)COc1ccccc1 (stereo not drawn)	0.9	7.7	-1.2	-0.1	29.1
SMILES	PolyA inhibitor	AI-2 QS modul	HDAC3 inhib	Efflux pump inh	T cruzi repl
COc1cc(OC)cc(C(=O)Nc2ccccc2C(=O)NC2CC2)c1	.	.	-1.8	-0.2	.
CSc1cccc(NC(=S)N(CCCN2CCCC2)Cc2cccn2Cc2ccc(Cl)cc2)c1	-2.3	-0.6	-4.7	-0.1	56.1*
Cc1ccc(C(=O)NNC(=S)NC(=O)c2ccc(Cl)cc2)cc1	-6.9	-127.1*	3.8	-0.2	-5.8
CC(=O)Nc1nc(C)c(-c2csc(Nc3cccc([N+](=O)[O-])c3)n2)s1	-5.4	20.9	0.0	0.1	54.9*
CCCCSc1nc2ccc(Nc3nc(N4CCOCC4)nc(N4CCOCC4)n3)cc2s1	13.6	-7.6	-1.9	0.2	57.2*
CCOC(=O)c1c(NC(=O)COC(=O)c2ccccc2NC)sc(C(=O)N(C)C)c1C	-18.5	12.9	-11.2	0.6	58.7*
CCCN(CC(=O)Nc1ccccc1C)C(=O)c1ccc(S(=O)(=O)N2CCCCCC2)cc1	4.0	6.3	2.7	-0.1	5.1
Cc1ccc(NC2=C(N3CCCCC3)C(=O)c3ccccc3C2=O)cc1	23.1	29.5	1.8	0.1	66.5*
O=C(NCc1ccccc1)NC1CCCCC1	12.7	-69.7	-5.5	0.0	-5.2
CCNC(=S)N(CCc1c(C)[nH]c2ccc(Cl)cc12)Cc1ccco1	-29.5	-2.0	-1.0	-0.1	71.9*
O=C(NC1CCN(Cc2ccccc2)CC1)c1ccccc1	-19.2	30.0	-5.8	-0.1	56.0*
CC1(C)CC(N2CCCC2)=CC(=[N+]2CCCCC2)C1	7.4	11.8	11.5	0.1	?
CCCOc1ccc(/C=N/n2nnnc2N)cc1OC	2.2	-35.8	-4.7	0.2	-9.4
COc1ccc(NC(=O)CCNC(=O)Cn2cnc3ccccc3c2=O)cc1OC	16.1	29.4	-2.1	0.0	-2.6
CN1CCN(/C=N/c2sc3c(c2C#N)CCCCC3)CC1	1.9	20.8	6.8	0.1	57.7*
COc1ccc(-n2c(-c3ccc(Br)cc3)c[n+]3c2CCC3)cc1	3.1	9.9	-3.4	-0.1	40.8
O=C(Nc1c[nH]c(=O)[nH]c1=O)c1ccccc1Cl	-2.7	24.2	-2.3	-0.1	-8.0
